The source made the active and inactive calls. The calls are words filed in the database; no cut-off is given here.
Experiments:
[1] = molecular target: T1, Bromodomain-containing protein 4 (Homo sapiens, UniProt O60885); test: Inhibition of BRD4 bromodomain-1 (unknown origin) by europium based LANCE TR-FRET assay
[2] = molecular target: T1, Bromodomain-containing protein 4; test: Inhibition of BRD4 bromodomain-1 (unknown origin) at 300 uM by europium based LANCE TR-FRET assay
Method in brief: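 Run with a commercial BRD4 bromodomain 1 TR-FRET assay kit, read out as europium-based LANCE time-resolved fluorescence resonance energy transfer.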

[3] = molecular target: T1, Bromodomain-containing protein 4; details: at 100 µM

CSc1ccccc1C(=O)Nc1ncnc2[nH]cnc12
IC50 [1]: 29.7 µM

Cn1cnc2c(NC(=O)c3ccccc3)ncnc21
inhibition [2]: < 50% | inhibition [3]: 3.7%

COc1cccc(C(=O)Nc2ncnc3[nH]cnc23)c1OC
IC50 [1]: 78.6 µM

COc1cccc(C(=O)Nc2ncnc3[nH]cnc23)c1
IC50 [1]: 63 µM

O=C(Nc1cccc2c1ncn2C(=O)c1ccccc1)c1ccccc1
inhibition [2]: < 50% | inhibition [3]: 7.2%

COc1cccc(OC)c1C(=O)Nc1ncnc2[nH]cnc12
inhibition [2]: < 50% | inhibition [3]: 11.5%

c1ccc(CNc2ncnc3[nH]cnc23)cc1
inhibition [3]: inactive

O=C(Nc1ccncn1)c1ccccc1
inhibition [2]: < 50% | inhibition [3]: 5.8%

Cc1ccccc1C(=O)Nc1ncnc2[nH]cnc12
inhibition [2]: < 50% | inhibition [3]: 40.4%

Cc1noc(C)c1N1C(=O)c2ccccc2C1=O
inhibition [3]: inactive

COc1ccccc1C(=O)Nc1ncnc2[nH]cnc12
IC50 [1]: 16 µM

O=C(Nc1cccc2ncccc12)c1ccccc1
inhibition [2]: < 50% | inhibition [3]: 16.4%

COc1ccc(OC)c(C(=O)Nc2ncnc3[nH]cnc23)c1
IC50 [1]: 7.2 µM

C/C(=C\CNc1ncnc2[nH]cnc12)CO
inhibition [3]: inactive

O=C(Nc1ncnc2[nH]cnc12)c1ccccc1Br
inhibition [2]: < 50% | inhibition [3]: 39%

COc1ccc(C(=O)Nc2ncnc3[nH]cnc23)cc1OC
IC50 [1]: 7.8 µM

COc1ccc(C(=O)Nc2ncnc3[nH]cnc23)cc1
IC50 [1]: 34.5 µM

O=C(Nc1cccc2[nH]cnc12)c1ccccc1
inhibition [2]: < 50% | inhibition [3]: 4.8%

COc1cc(OC)cc(C(=O)Nc2ncnc3[nH]cnc23)c1
IC50 [1]: 17.9 µM

Cc1n[nH]c(C)c1CN1C(=O)c2ccccc2C1=O
inhibition [3]: inactive

O=C1CCC(N2C(=O)c3ccccc3C2=O)C(=O)N1 (stereo unspecified)
inhibition [3]: inactive

CCCOc1ccccc1C(=O)Nc1ncnc2[nH]cnc12
IC50 [1]: 20 µM

O=C(Nc1ncnc2[nH]cnc12)c1cccc(Br)c1
inhibition [2]: < 50% | inhibition [3]: 44.5%

CN(C)c1ccccc1C(=O)Nc1ncnc2[nH]cnc12
IC50 [1]: 5.6 µM

O=C(c1ccccc1)N(C(=O)c1ccccc1)c1ccncn1
inhibition [2]: < 50% | inhibition [3]: 11%

O=C(Nc1ncnc2[nH]cnc12)c1ccc(Br)cc1
inhibition [2]: < 50% | inhibition [3]: 36.7%

O=C(Nc1ncnc2nc[nH]c12)c1ccccc1
IC50 [1]: 34.2 µM

COc1cc(OC)c(C(=O)Nc2ncnc3[nH]cnc23)cc1OC
IC50 [1]: 0.427 µM

COc1ccc(C(=O)Nc2ncnc3[nH]cnc23)c(OC)c1
inhibition [2]: < 50% | inhibition [3]: 40.8%

— ChEMBL document CHEMBL3396987, “Discovery and structure-activity relationship studies of N6-benzoyladenine derivatives as novel BRD4 inhibitors” (Bioorg Med Chem, 2015)
